High-throughput results as filed in PubChem.
697 NFkB inh: inhibitors of PMA/ionomycin-induced NF-kB reporter, 697 cells, primary screen, B-cell NF-kB inhibitor project, cell-based, luminescence, uHTS; AID 435022, 2010; inhibition, % at 4 µM; 697 B-cell NF-kB luciferase reporter, 16 h; 330,000 compounds, 0.33% hits; in the data active = inhibition above about 35%
Jurkat NFkB inh: inhibitors of induced NF-kB luciferase reporter, primary screen, TCR NF-kB activation inhibitor project, cell-based, luminescence, uHTS | inhibition, % at 4 µM | 330,000 compounds, 0.53% hits | AID 435003, 2010 | Jurkat, PMA/ionomycin-induced NF-kB luciferase reporter; in the data active = inhibition above about 50%
Hep lipid drop: inhibitors of hepatocyte lipid droplet formation, primary screen, imaging, high-throughput imaging, BODIPY stain | AID 1656, 2009 | 240,000 compounds, 0.4% hits | inhibition, % at 6.5 µM | AML12 mouse hepatocytes, oleate lipid droplets;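 active = lipid droplet intensity inhibited by at least 50%, with more than 500 cells counted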
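Test system: AML12 mouse liver cells; schedule: overnight exposure; technique: high-content imaging of BODIPY-stained droplets and DAPI nuclei; read-out: % inhibition of corrected integrated BODIPY droplet signal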
H9c2 TAG inh: inhibitors of triacylglycerol accumulation, primary screen, cell-based, uHTS, fluorescence, H9c2. H9c2 cells, Nile Red lipid (TAG) fluorescence; cells loaded with 200 µM oleic acid. inhibition, % at 12.5 µM. 230,000 compounds, 0.66% hits;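 active = pattern-corrected inhibition of lipid staining of at least 50% with the nuclear-stain viability signal not falling by more than 50%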;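 note: 0% = DMSO wells and 100% = triacsin C control wells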
aSyn UTR inh: MLPCN primary screen, SNCA 5' untranslated region; inhibition, % (tested at 7.5 µM); alpha-synuclein 5'UTR reporter, inhibitor activity; 300,000 compounds, 0.82% hits; in the data active = inhibition above about 60%;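 note: H4 neuroglioblastoma cells stably carrying SNCA 5'UTR luciferase fusion; 0% = DMSO wells and 100% = positive control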
APP 5UTR inh: inhibitors of APP translation via 5'UTR reporter, primary screen, APP 5'UTR luciferase, SH-SY5Y cells; SH-SY5Y APP 5'UTR-luciferase reporter, luminescence; inhibition, % at 2 µM; 190,000 compounds, 0.82% hits;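 active = inhibition above a set limit, derived from the sample mean plus 3 SD, cut at about 45% in these data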
Lipid drop inh: hepatocyte lipid droplet accumulation inhibitors, confirmation, imaging, AML12 mouse hepatocytes, single concentration, high-content | shares compounds with Hep lipid drop | BODIPY lipid droplet imaging; droplets induced with 100 µM oleic acid | inhibition, % at 5.2 µM | 870 compounds, 65% hits | AID 463183, 2010;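 active = inhibition of lipid droplet metric at least 50%, with more than 300 cells in each of four replicates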;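 note: plate controls were DMSO with oleic acid for no effect and 5 µM Triacsin-C for full effect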
AML12 tox img: AML12 hepatocyte cytotoxicity, counter-screen for hepatic lipid droplet formation project, imaging, DAPI nuclear morphology imaging | shares compounds with Hep lipid drop | z-score at 5 µM | AML12 mouse hepatocytes; active compounds read high; cells fed 100 µM oleate overnight | 870 compounds, 3% hits; in the data active = z-score above about 6.3;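 note: compound exposure lasted overnight at 37 °C before fixation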
AML12 tox conf: AML12 hepatocyte cytotoxicity, confirmation, cytotoxicity control for hepatic lipid droplet formation project, cell-based, single concentration; shares compounds with Hep lipid drop; AML12 mouse hepatocyte viability, ATP luminescence; cells loaded with 100 µM oleic acid; cytotoxicity, % at 50 µM; 530 tested, under 10 active; AID 463219, 2010;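 active = cytotoxicity above 50% in each of four replicates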;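 note: compound exposure lasted overnight at 37 °C before the ATP read; 0% = DMSO-treated cells and 100% = wells with no cells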
Active calls of the source: *; . = no result shown. Rows were chosen to be rich in hits. Some 1.9% of all compounds tested hit in one or more screens of this group.

SMILES	697 NFkB inh	Jurkat NFkB inh	Hep lipid drop	H9c2 TAG inh	aSyn UTR inh	APP 5UTR inh	Lipid drop inh	AML12 tox img	AML12 tox conf
Nc1nc(-c2ccccc2)c(N=Nc2ccccc2Cl)s1	-10	0	104*	.	-18	8	114*	-0.57	32
CC1CC(C)CN(C(=O)CSCC(=O)Nc2nc(-c3cccs3)cs2)C1 (stereo unspecified)	-7	-1	56*	43	-55	-8	108*	-0.11	9
COc1ccccc1NC(=O)N1CCCC1C(=O)Nc1ccc2c(c1)OCO2 (stereo unspecified)	-1	-1	71*	43	-6	-16	71*	0.22	7
COc1ccc2cc3cc(C(=O)Nc4ccc5c(c4)OCCO5)oc3nc2c1	-1	3	.	34	-56	1	.	.	.
CC(C)Nc1ccc(C(CC(N)=O)NC(=O)c2ccccc2)cc1[N+](=O)[O-] (stereo unspecified)	-1	4	-3	-10	29	.	.	.	.
COc1ccc2c(c1)CCCC21NC(=O)N(CC(=O)NCc2cccs2)C1=O (stereo unspecified)	10	-6	.	-6	.	.	.	.	.
CCCC(NC(=O)COc1cc2c(c3oc(=O)cc(C)c13)CCC(C)(C)O2)C(=O)O (stereo unspecified)	4	-1	-1	.	-2	.	.	.	.
COC(=O)C1=C(C(=O)OC)SC(=C2C(=S)C(C)(C)N(C(=O)C(C)C)c3ccccc32)S1	8	6	57*	.	-7	-12	102*	0.57	17
C#CCOCCOCCOCCNc1nc(N2CCOCC2)nc(N2CCN(C(=O)[C@H]([C@@H](C)CC)n3cc([C@@H](N)Cc4ccc(O)cc4)nn3)CC2)n1	10	9	55*	44	21	-2	13	-0.7	.
CCOc1ccccc1NC(=O)N1CCC(C(=O)c2ccc(F)cc2)CC1	-10	11	59*	49	15	8	95*	0.0025	13
COc1ccc(C(=O)CCC(=O)Nc2ccc(N3CCCCC3)cc2)cc1OC	1	-13	92*	.	17	.	108*	0.0011	11
CCOc1ccc(CC(=O)Nc2ccc(NC(=O)c3ccco3)cc2)cc1OCC	.	.	57*	13	66*	9	98*	-0.086	9
O=C(CNC1CCCCC1)Nc1cccc(C(F)(F)F)c1	-11	-13	12	9	-2	.	.	.	.
CCN(Cc1ccccc1)C(=O)C(=O)c1cn(CC(=O)N2CCCC2)c2ccccc12	10	9	-48	9	-3	.	.	.	.
CNC(=O)c1ccc(-c2cc3onc(-c4ccccc4)c3c(=O)n2C)cc1	-171	-107	.	7	.	.	.	.	.
COCCN1C(=O)C(C(=O)OC)CC2=C1CC(C)(C)CC2=O (stereo unspecified)	.	.	.	-2	.	.	.	.	.
Cc1ccc(O)c(/C=N/NC(=O)CN2CCCC2)c1	1	11	2	.	-10	.	.	.	.
Cc1nn(-c2ccc(Cl)cc2)c(=O)c2ccccc12	-64	-74	-15	-1	-85	-62	.	.	.
COc1ccc2c(c1)-c1c(ssc1=S)C(C)(C)N2S(=O)(=O)c1ccc(C)cc1	-37	2	51*	.	14	-2	61	1.3	.
CCC(C)(C)NC(=O)C(c1ccc(OC)cc1)N(Cc1ccccc1)C(=O)CCC(=O)Nc1cc(C)on1 (stereo unspecified)	7	20	54*	.	-17	.	92*	-0.42	9
Cc1ccc(CNC(=O)CSc2ncc(C(=O)Nc3ccccc3)c(=O)n2C)cc1	-18	20	.	-3	-8	.	.	.	.
Cc1nc2scc(-c3ccccc3)c2c(=O)n1N	17	2	.	6	2	13	.	.	.
CCn1c(=O)n(CC)c2cc(N)ccc21	18	1	54*	-5	-18	24	23	-0.51	.
c1cc2c(cc1-c1csc(NNC3=NCCCCC3)n1)OCCO2	-53	-42	90*	.	-70	-80	100*	-0.51	39
COc1ccccc1NS(=O)(=O)/C=C/c1ccccc1	-13	9	2	.	2	-7	.	.	.
SMILES	697 NFkB inh	Jurkat NFkB inh	Hep lipid drop	H9c2 TAG inh	aSyn UTR inh	APP 5UTR inh	Lipid drop inh	AML12 tox img	AML12 tox conf
CN(C)S(=O)(=O)c1ccc(C(=O)Nc2ccc3c(c2)CCC3)cc1	-74	-42	-7	.	-93	.	.	.	.
CCOC(=O)c1ccc(NC(=O)COc2ccc(S(=O)(=O)NC(C)(C)C)cc2)cc1	20	9	96*	21	-6	5	107*	-0.023	3
Cc1nc(NC(=O)C2CC2)sc1C(=O)N(C)C	-5	-3	70*	.	14	-20	-17	-0.32	.
O=C1CC(c2cccc([N+](=O)[O-])c2)c2cc3c(cc2N1)CCC3 (stereo unspecified)	2	25	-13	-16	32	-1	.	.	.
COC(=O)C1CCN(c2cc(=O)n(-c3ccc(OC)cc3)c(=O)[nH]2)CC1	7	1	-14	6	2	-18	.	.	.
O=C(CNc1ccccc1)N/N=C/c1cn(-c2ccccc2)nc1-c1ccccc1	-16	-3	58*	.	-41	-11	38	0.37	.
CN(C1=C(NC(=O)c2ccc(Cl)cc2)C(=O)c2ccccc2C1=O)c1ccccc1	-6	-6	69*	.	-83	15	91*	-0.93	.
Cc1occc1C(=O)N/N=C/c1ccc(OCc2ccccc2)cc1	-44	-61	60*	-11	-138	.	17	0.71	.
COc1ccc(-c2csc(NC(=O)c3ccc(OCC(=O)N4CCOCC4)c(OC)c3)n2)cc1	14	9	83*	.	-45	7	107*	-0.56	53
